Screening data (PubChem BioAssay)
Sampled rows, rich in hits. Any-hit rate of the full collection: about 3%.
Myeloid diff 2: myeloid differentiation induction; AID 624256; ER-HoxA9 myeloid progenitors, lysozyme-GFP differentiation, flow cytometry; calls only at 10 µM; actives 1% (n = 360,000);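 active = normalized GFP-positive differentiation at or above the plate's own cutoff, the solvent-only control mean plus 3 SD; inconclusive = no clear call, values can overlap the other calls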;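 note: cells exposed to compound for four days before flow analysis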
SENP1 FRET inh: SENP1 (human) catalytic domain inhibition; Q9P0U3; recombinant SENP1 catalytic domain, CyPet-SUMO1-YPet FRET cleavage; inhibition, % at 10 µM; actives 0.21% (n = 360,000);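 active = inhibition at least 30% at 10 µM, raw YFP signal under a set limit, fluorescence ratio 0.5 to 1.5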;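 note: 0% = enzyme with DMSO and 100% = no enzyme wells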
Target sequence (Q9P0U3 419-644 limits assumed): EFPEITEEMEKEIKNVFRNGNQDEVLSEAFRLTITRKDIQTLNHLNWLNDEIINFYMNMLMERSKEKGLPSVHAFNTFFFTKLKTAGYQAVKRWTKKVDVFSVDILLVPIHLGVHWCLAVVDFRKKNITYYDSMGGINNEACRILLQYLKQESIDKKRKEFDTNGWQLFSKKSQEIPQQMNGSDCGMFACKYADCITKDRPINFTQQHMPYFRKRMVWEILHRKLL
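Assay system – human recombinant His6-tagged SENP1 catalytic domain enzyme · Input – SENP1 enzyme, 20 pM final · Buffer or medium – Tris pH 8 buffer plus EDTA, NaCl, BME, BSA, NP40, catalase · Schedule – 50 min reaction at room temperature · Technique – FRET read of cyan and yellow fluorescence · Control set – no-enzyme wells low, DMSO-plus-enzyme wells high control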
Granule exo inh: lytic granule exocytosis inhibition; actives 0.66% (n = 360,000); inhibition, % at 10 µM; AID 651702; TALL-104 LAMP-1 surface exposure, flow cytometry; cells stimulated with thapsigargin and PMA;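 active = inhibition above about 55%, limit read from the data; inconclusive = no clear call, values can overlap the other calls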
HNF4A DNA FP: change in binding of human HNF4 alpha to DNA; activity change, % at 10 µM; actives 0.3% (n = 360,000); HNF4a-FITC DNA binding, fluorescence polarization, 1 h; in the data active = activity change above about 30%, passing the limit was not always enough
Target sequence (P41235 whole entry, looked up): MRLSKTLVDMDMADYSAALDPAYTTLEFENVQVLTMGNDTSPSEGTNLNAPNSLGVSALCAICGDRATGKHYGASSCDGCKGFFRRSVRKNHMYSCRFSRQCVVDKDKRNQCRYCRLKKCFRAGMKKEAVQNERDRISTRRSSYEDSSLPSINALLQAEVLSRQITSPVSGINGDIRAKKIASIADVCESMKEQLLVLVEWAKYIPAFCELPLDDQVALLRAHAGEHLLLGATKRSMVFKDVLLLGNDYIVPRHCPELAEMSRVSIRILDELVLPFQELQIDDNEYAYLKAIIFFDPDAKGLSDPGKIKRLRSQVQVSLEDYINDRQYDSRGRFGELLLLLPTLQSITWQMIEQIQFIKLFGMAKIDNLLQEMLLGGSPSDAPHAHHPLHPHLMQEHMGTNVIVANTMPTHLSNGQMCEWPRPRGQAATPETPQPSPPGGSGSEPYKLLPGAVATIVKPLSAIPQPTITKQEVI
DSG3 Ab inh: blocks pemphigus antibody binding to human desmoglein-3 | P32926 | DSG3-coupled beads, scFv-anti-DSG3-GFP binding, flow cytometry; active compounds read low | binding (percent of control), % at 10 µM | actives 0.48% (n = 310,000);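 active = binding more than 3 SD below its plate's average and above zero; inconclusive = below that plate limit but binding exactly zero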;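 note: hits lower antibody fragment binding to DSG3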
H9c2 protect: modulators protecting cardiomyocytes from myocardial damage. H9c2 cardiomyocytes, H2O2 injury protection, ATPLite, 2 h. protection from H2O2 cell death, % at 20 µM. actives 0.63% (n = 360,000);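 active = compounds giving at least 50% protection of heart cells from peroxide-induced death in the single-dose screen, raw or plate-pattern-corrected value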;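 note: 0% = DMSO wells with peroxide and 100% = DMSO wells without peroxide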
Starred values were filed as active, the others as inactive; i = inactive; ? = inconclusive; . = no result shown; + = active, no number.

SMILES | Myeloid diff 2 | SENP1 FRET inh | Granule exo inh | HNF4A DNA FP | DSG3 Ab inh | H9c2 protect
Cc1c(Cl)cccc1NC(=O)NN1CCN(C)CC1 | + | 0.0 | 52.5 | 1.4 | 92.9 | -1.9
CN1CCN(c2ccccc2NC(=O)c2cccc([N+](=O)[O-])c2)CC1 | i | -0.3 | 0.3 | -3.3 | 106.2 | -0.8
CCc1nnc(NC(=O)CSc2nnc(CNc3ccc(OC)cc3)n2C)s1 | i | 1.3 | -0.5 | -2.9 | 101.7 | 68.3*
O=c1nc(-c2ccccc2)c2ccccc2[nH]1 | i | -0.7 | -2.1 | -0.6 | 87.6* | -9.7
O=C(N/N=C/c1cccc([N+](=O)[O-])c1O)C(O)(c1ccccc1)c1ccccc1 | i | 0.4 | 6.6 | -0.9 | 96.6 | 63.1*
Cc1cccc(C)c1NC(=O)CNC(=O)c1cccnc1 | i | 2.2 | -5.5 | 3.4 | 105.0 | 3.9
O=C(COC(=O)c1cc(S(=O)(=O)N2CCOCC2)c(Cl)cc1Cl)c1ccc[nH]1 | i | -1.1 | -6.7 | 7.9 | ? | 0.3
NS(=O)(=O)c1ccc(N/N=C/c2cn(-c3ccccc3)nc2-c2ccccc2)c([N+](=O)[O-])c1 | i | 5.2 | -4.5 | 1.5 | 84.8 | -17.0
CCOc1cc(N2CCOCC2)c(OCC)cc1NC(=O)c1ccc(-n2ccnc2)c([N+](=O)[O-])c1 | i | -3.0 | 8.2 | -0.6 | 96.5 | 35.8
Cc1ccc(-c2cc(-c3ccc(F)cc3)c(C#N)c(N)n2)o1 | + | -24.9 | -3.6 | -2.4 | 87.1 | -10.2
COc1ccc(-c2nn(-c3ccccc3)cc2N)cc1 | + | 12.4 | 0.1 | 10.5 | 97.6 | -5.4
CN(C)c1ccccc1-c1cc(NC=O)c2ncc(-c3cccc(C(F)(F)F)c3)n2c1 | + | -28.4 | -12.1 | -91.9 | . | 16.1
CCc1nnc(NC(=O)CSc2nnc3c(n2)[nH]c2ccccc23)s1 | i | 0.3 | -0.7 | 2.9 | 31.6* | 4.0
COCCN(CCOC)S(=O)(=O)c1ccc(NC(=O)c2cnccn2)cc1 | i | -1.5 | -0.2 | 1.3 | 108.9 | 2.7
O=C(O)CCCN1C(=O)/C(=C\c2ccco2)SC1=S | i | -0.3 | -0.9 | -28.6 | 95.9 | 2.6
Cc1cc(O)c2c(c1)C(=O)[C@@]13Oc4c5c(c(O)c6c(O)cc(C)cc46)C(=O)C[C@H](O)[C@H]5[C@@H]1[C@@H](O)CC(=O)C3=C2O | i | 33.5* | 0.2 | -16.4 | 88.3 | -0.7
O=C(/C=C/c1ccncc1)c1cc(Cl)ccc1O | + | -28.2 | 4.9 | 4.7 | 92.3 | -0.8
NC(=O)c1ccc(Nc2nc(C(N)COCc3ccccc3)cs2)cc1 (centres undefined) | i | -3.2 | 19.1 | 6.7 | . | 0.5
COc1ccc(Cl)cc1NC(=O)C(C)N1CCN(c2ccccn2)CC1 (centres undefined) | i | 3.0 | -8.0 | 1.9 | 102.2 | -7.3
Cc1ccc(C(=O)CCC(=O)Nc2cc(C)ccn2)cc1 | i | -0.3 | -1.5 | 7.3 | 96.4 | 1.5
CCCCc1ccc(NC(=S)N2CCC(O)CC2)cc1 | + | 4.5 | 0.4 | 0.1 | 102.3 | -5.6
COc1ccc(OCC(=O)N/N=C/c2cccc3cccnc23)cc1 | i | 0.8 | 0.0 | 3.8 | 105.2 | 68.2*
Cc1ccc2oc(=O)n(CCCOc3ccccc3C)c2c1 | i | 0.8 | 1.1 | -1.1 | 102.6 | -6.6
COc1ccc(N=Cc2cc3c(cc2O)OC(N)=C(C#N)C3c2ccccc2)cc1 (centres undefined) | i | -23.4 | 13.6 | 65.9* | 125.7 | 47.9
C#CCN(C[C@H]1[C@H](OC(=O)NC2CC2)[C@H](OC(=O)NC2CC2)C[C@@H](C(=O)OC)[C@H]1C(=O)OC)S(=O)(=O)c1ccc(C)cc1 | i | 2.2 | -0.5 | -1.6 | . | 7.0
SMILES | Myeloid diff 2 | SENP1 FRET inh | Granule exo inh | HNF4A DNA FP | DSG3 Ab inh | H9c2 protect
CC(C)N=c1scc(-c2cccs2)n1/N=C/c1ccc(O)c(O)c1O | i | 12.9 | 3.4 | -4.4 | . | 50.5*
O=C(O)c1cccc(NC(=O)c2cn(-c3ccccc3)nc2-c2cc3ccccc3o2)c1 | i | 1.4 | -4.0 | -2.7 | 116.9 | -4.5
O=S(=O)(c1ccccc1)N1CCN(c2nc(-c3cccnc3)nc3ccccc23)CC1 | i | -1.0 | 6.5 | 1.8 | 100.0 | 57.9*
Oc1ccc(N=Nc2cccc(Cl)c2)cc1C=Nc1ccc(N2CCOCC2)cc1 | i | 5.6 | 18.3 | -2.5 | . | 66.2*
CCc1ccc(C(=O)NNC(=O)CCc2nc3ccccc3c(=O)[nH]2)cc1 | i | -16.0 | 0.6 | 4.4 | 104.3 | 35.7
CCCCNC(=O)C(C)N(CCN(C)C)C(=O)CCCN1C(=O)NC(c2ccc([N+](=O)[O-])cc2)C(C(=O)OCc2ccccc2)=C1C (centres undefined) | + | 1.5 | 35.7 | 5.0 | 124.9 | -18.1
COc1cccc(-c2cnc3c(NC=O)cc(-c4ccoc4)cn23)c1 | i | -18.1 | 11.1 | 10.8 | . | 5.4
COC(=O)C1C2CC3c4[nH]c5cc(OC)ccc5c4CCN3CC2CC(OC(=O)CC(C)=O)C1OC (centres undefined) | i | -26.5 | -10.5 | 49.0* | 96.5 | 11.3
Cn1c(=O)c2ccccc2n2c(=S)[nH]nc12 | i | 0.4 | -5.1 | -0.4 | 112.3 | -3.8
CCOC(=O)C(=O)c1csc(NC(=O)COc2ccc(N(C)S(=O)(=O)c3ccc(F)cc3)cc2)n1 | i | 1.4 | -5.7 | -2.1 | 73.2* | 3.5
C#CCOCCOCCOCCNc1nc(N2CCN(C(=O)[C@H](CCCCN)n3cc(C(N)[C@H](C)CC)nn3)CC2)nc(N2CCN(C(=O)[C@H](CCC(=O)O)n3cc(C(N)[C@H](C)CC)nn3)CC2)n1 (some centres undefined) | i | -10.4 | 2.4 | 4.4 | 109.8 | -4.1
N#Cc1ccc2c(=O)n(-c3ccccc3)sc2c1 | i | -0.5 | 48.0 | 3.5 | 67.9* | -32.1
CN(C(=O)COC(=O)c1ccc2c(=O)n3c(nc2c1)CCC3)C1CCS(=O)(=O)C1 (centres undefined) | i | -17.1 | -2.2 | -3.9 | 101.0 | -1.7
CCCCc1nc2sc3c(c2c(=O)[nH]1)CCC3 | i | 0.8 | -10.1 | 2.2 | 114.3 | 69.9*
Cc1ccc(S(=O)(=O)CC(=O)Nc2ccc(Cl)cn2)cc1 | i | 4.6 | 0.3 | 33.6* | 103.7 | 1.1
CCCCn1c(=N)n(CC(O)COc2cccc(C)c2)c2ccccc21 (centres undefined) | + | 0.0 | 6.2 | 4.3 | 120.8 | -21.6
COc1cc(/C=C2/N=C(c3ccccc3)OC2=O)c(F)cc1OCc1ccccc1 | i | -59.2 | -5.6 | -4.1 | 97.0 | 0.4
COc1c(OC)c(O)c2c(=O)c(O)c(-c3ccccc3)oc2c1OC | i | 3.5 | -1.2 | 1.1 | 96.6 | 0.4
Cc1ccc(C(=O)Nc2ccc(Cl)cc2C)c(Cl)c1 | i | 0.2 | -0.4 | -1.9 | 100.8 | -27.1
C#CCOCCOCCOCCNc1nc(N2CCN(C(=O)CCCCCCCCCCNC(=O)Cn3cc(CCCCCN)nn3)CC2)nc(N2CCN(C(=O)CCCCCCCCCCNC(=O)Cn3cc(CCCCCN)nn3)CC2)n1 | i | -1.8 | -1.1 | 38.1* | 111.8 | 4.4
CCN(CC(=O)Nc1c(F)cccc1F)C(=O)Cn1[nH]c(=O)c2ccccc2c1=O | i | 2.4 | -2.5 | -1.5 | 112.4 | 84.3*
Cc1ccc([N+](=O)[O-])cc1-c1ccc(/C=C(\C#N)c2[nH]nc(N)c2C#N)o1 | i | -15.0 | 4.8 | 4.8 | 86.4* | 42.9
Cn1c(O)c(C=NCCCCCC(=O)O)c(=O)n(C)c1=O | i | 2.2 | 2.6 | -1.5 | 89.7 | -1.5
